# Experimental data pooled from the literature.
# Each line is one published result; the experiments were not run side by side.
# Target: Angiopoietin-1 receptor (TEK, Homo sapiens, UniProt Q02763)
SMILES,read-out,mode,method,tested at,endpoint,value
Cc1nn(C)cc1-c1nc2c(N3CCN(Cc4ccc(Cl)cc4)CC3)c(Cl)cnc2[nH]1,binding,,competition with immobilised ligand,1 µM,remaining binding,56%
Cn1cncc1[C@@](O)(COc1ccc(C#N)cc1-c1ccc(OC(F)(F)F)cc1)c1ccc(C#N)cc1,cell-free assay,,competition with immobilised ligand,1 µM,remaining binding,92%
CC(C)(C)c1cc(C=C(C#N)C#N)cc(Br)c1O,enzyme activity,inhibitor,,0.5 µM,remaining activity,97.9%
O=C(NCc1ncc(C(F)(F)F)cc1Cl)c1ccc2c(c1)C1(CCS(=O)(=O)CC1)[C@@H](C1CC1)N2S(=O)(=O)c1ccc(F)cc1,cell-free assay,,competition with immobilised ligand,1 µM,remaining binding,96%
O=c1[nH]c2ccccc2n1C1CCN(Cc2ccc(-c3[nH]c4cc5ncnc5cc4nc3-c3ccccc3)cc2)CC1,cell-free assay,,,0.5 µM,remaining signal,102%
Nc1ncc(-c2nc(N3CCOCC3)nc(N3CCOCC3)n2)c(C(F)F)n1,cell-free assay,,competition with immobilised ligand,10 µM,remaining binding,99%
COc1ncccc1-c1cnn2ccc(N3CCN(C(=O)OC(C)C)CC3)nc12,binding,,competition with immobilised ligand,1 µM,remaining binding,98%
COCc1c(-c2cc3cc(C)cc(OC)c3s2)c2c(N)ncnn2c1CN1CCNC(=O)C1,cell-free assay,,competition with immobilised ligand,1 µM,inhibition,89%
Cn1cc(-c2cc(F)cc(N3CCn4c(cc5c4CCCC5)C3=O)c2CO)cc(Nc2ccc(N3CCN(C4COC4)CC3)cn2)c1=O,enzyme activity,inhibitor,,0.1 µM,inhibition,7%
COc1cc(Nc2ncc(F)c(Nc3ccc4c(n3)NC(=O)C(C)(C)O4)n2)cc(OC)c1OC,binding,,,10 µM,inhibition,94%
